CHRM5 antagonist – antagonists of human muscarinic M5 receptor (CHRM5). CHO-hM5 cells, Fluo-8 calcium fluorescence, ACh EC80. inhibition, % at 3 µM. 0.59% of 360,000 active. AID 624040;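 active means inhibition above a per-plate cutoff, the mean of that plate's test compounds plus 3 SD, cut at about 27% in these data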;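 further: 0% = acetylcholine EC80 with DMSO and 100% = DMSO without agonist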
M4 PAM – potentiates acetylcholine response at human M4 receptor. P08173. CHO-K1 hM4/Gqi5, Fluo-8 calcium fluorescence, ACh EC20; 0% = ACh EC20, 100% = maximal ACh. activation, % at 3 µM. 0.4% of 360,000 active. AID 624126;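 active means activation above its plate's cutoff, the mean activation of sample wells plus 3 SD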
Target sequence (P08173 whole entry, looked up): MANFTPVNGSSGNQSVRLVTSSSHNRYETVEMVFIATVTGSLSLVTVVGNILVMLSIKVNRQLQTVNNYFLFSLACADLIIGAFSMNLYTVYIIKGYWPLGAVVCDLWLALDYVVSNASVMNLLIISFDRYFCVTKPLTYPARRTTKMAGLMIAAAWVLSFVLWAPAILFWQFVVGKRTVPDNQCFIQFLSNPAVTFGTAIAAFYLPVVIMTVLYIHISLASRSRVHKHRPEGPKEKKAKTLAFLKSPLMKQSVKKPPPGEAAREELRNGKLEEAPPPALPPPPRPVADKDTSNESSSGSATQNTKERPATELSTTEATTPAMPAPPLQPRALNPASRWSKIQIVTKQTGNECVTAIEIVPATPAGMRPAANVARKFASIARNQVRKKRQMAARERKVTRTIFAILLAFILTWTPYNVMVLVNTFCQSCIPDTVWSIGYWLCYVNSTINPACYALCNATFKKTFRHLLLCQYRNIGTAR
M4 antag – CHRM4 antagonism in calcium assay; CHO-hM4 cells, ACh EC80, Fluo-8 calcium fluorescence; inhibition, % at 3 µM; 0.73% of 360,000 active;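 active means inhibition above its plate's cutoff, the mean inhibition of sample wells plus 3 SD, cut at about 27% in these data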;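 further: 0% = acetylcholine EC80 with DMSO and 100% = DMSO without agonist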
M4 ag – CHRM4 agonism in calcium assay; P08173; CHO-K1 hM4/Gqi5, Fluo-8 calcium fluorescence; vehicle 0%, full acetylcholine response 100%; activation, % at 3 µM; 0.14% of 360,000 active;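 active means activation above the run mean over all test wells plus 3 SD, cut at about 32% in these data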;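 further: peak over basal fluorescence ratio per well then scaled between controls; 0% = DMSO wells and 100% = acetylcholine at EC100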
CHRM5 PAM – CHRM5 positive allosteric modulation; P08912; CHO-K1 hM5, Fluo-8 calcium, ACh EC20 PAM; 0% = ACh EC20, 100% = ACh EC100; activation, % at 3 µM; 0.3% of 360,000 active;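 active means activation above the run cutoff, the mean activation of all test compounds plus 3 SD, cut at about 18% in these data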
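System: CHO-K1 hM5 cells. Reagent: acetylcholine, EC20 level. Compound dosing: single dose, 3 µM nominal final test concentration. Timing: Post-acetylcholine fluorescence recording 140 s. Detection: Fluo-8 calcium fluorescence. Read-out: % activation, ACh-normalized. Benchmarks: ACh EC20 and EC100 wells. Repeats: singlicate, one well per test compound.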
CHRM5 agonist – CHRM5 agonism in calcium assay | 0.19% of 360,000 active | CHO-K1 hM5 cells, Fluo-8 calcium fluorescence; 0% DMSO wells, 100% maximal acetylcholine response | activation, % at 3 µM;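 active means activation above the run's mean over test compounds plus 3 SD, cut at about 23% in these data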;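 further: signal is peak over basal fluorescence ratio across the kinetic read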
* marks the source's active call; other numbers are inactive results; ! = a repeat was not active. The list is not random: actives were taken first. Their share in the collection is about 1.8%.

How did O=c1[nH]c2cc(F)ccc2c2ccc(F)cc12 do in these assays?
CHRM5 antagonist: -9.4; M4 PAM: -2.0; M4 antag: -13.2; M4 ag: 0.8; CHRM5 PAM: 19.1*; CHRM5 agonist: -2.4

How did CCOc1nc(-c2ccccc2)ccc1-c1noc(COC)n1 do in these assays?
CHRM5 antagonist: -12.1; M4 PAM: 16.5; M4 antag: -3.1; M4 ag: -1.3; CHRM5 PAM: 18.2*; CHRM5 agonist: -6.6

What do the screens show for `CCC(=O)N[C@@H]1C=C[C@@H](CC(=O)NCc2ccccc2F)O[C@@H]1CO`?
CHRM5 antagonist: 10.1; M4 PAM: -3.6; M4 antag: 4.2; M4 ag: 0.3; CHRM5 PAM: -4.4; CHRM5 agonist: 0.7

How did O=C(NCc1ccccc1)c1cc(C2CCCCN2S(=O)(=O)c2ccccc2)on1 (configuration not stated) do in these assays?
CHRM5 antagonist: 6.7; M4 PAM: 6.2; M4 antag: -19.1; M4 ag: 5.3; CHRM5 PAM: 6.5; CHRM5 agonist: -7.0

What do the screens show for `COc1cc(-c2cc(C(=O)NCc3ccco3)c3ccccc3n2)cc(OC)c1OC`?
CHRM5 antagonist: 13.2; M4 PAM: -8.3; M4 antag: 6.4; M4 ag: 15.4; CHRM5 PAM: -10.8; CHRM5 agonist: 1.1

Results for COC(=O)[C@]12CCCCC=C1N(Cc1cccc3ccccc13)C(=O)[C@H](CC(=O)N1CCN(C(=O)C3CC3)CC1)C2 ?
CHRM5 antagonist: 3.7; M4 PAM: -5.4; M4 antag: -2.0; M4 ag: 16.4; CHRM5 PAM: -8.2; CHRM5 agonist: 4.5

How did CN1C(=O)/C(=C/c2ccccc2OCc2ccc(F)cc2)N(C)C1=S do in these assays?
CHRM5 antagonist: 77.4*; M4 PAM: -37.8; M4 antag: 97.1*; M4 ag: -1.4; CHRM5 PAM: -19.6; CHRM5 agonist: -7.1

Results for CC(C)Cc1ccc(-c2cc3nc(NCCCn4ccnc4)ccn3n2)cc1 ?
CHRM5 antagonist: 9.4; M4 PAM: -3.1; M4 antag: -2.5; M4 ag: 6.0; CHRM5 PAM: -5.8; CHRM5 agonist: 4.3

What do the screens show for `O=C(NNC1=NCCCCC1)c1cccc([N+](=O)[O-])c1`?
CHRM5 antagonist: -8.6; M4 PAM: 10.0; M4 antag: -3.3; M4 ag: 0.8; CHRM5 PAM: 18.8*; CHRM5 agonist: 0.9

Results for COC(=O)[C@@]12C[C@@H](CC(=O)N3CCC(c4ccccc4)CC3)C(=O)N(Cc3ccc4c(c3)OCO4)C1=CCC(C)(C)C2 ?
CHRM5 antagonist: -1.2; M4 PAM: -3.8; M4 antag: 14.6; M4 ag: 1.4; CHRM5 PAM: 0.8; CHRM5 agonist: -2.5

What do the screens show for `Clc1cccc(CNc2ccn3nc(-c4ccccc4)cc3n2)c1`?
CHRM5 antagonist: -6.3; M4 PAM: 16.1*; M4 antag: -3.7; M4 ag: 4.7; CHRM5 PAM: 10.8; CHRM5 agonist: 0.9

How did NC(=O)C1CCN(c2cc(Cl)nc(N)n2)CC1 do in these assays?
CHRM5 antagonist: -11.2; M4 PAM: 25.8*; M4 antag: -15.4; M4 ag: 1.9; CHRM5 PAM: 1.0; CHRM5 agonist: -5.5

Results for COC(=O)c1ccc(COC(=O)C2CCN(S(=O)(=O)c3c(C)cc(C)cc3C)CC2)o1 ?
CHRM5 antagonist: 4.2; M4 PAM: -8.2; M4 antag: 4.7; M4 ag: 8.6; CHRM5 PAM: -7.2; CHRM5 agonist: 0.8

Results for Cc1ccc(C(=O)C2C(=O)C3CCC2C3)cc1 (configuration not stated) ?
CHRM5 antagonist: 5.4; M4 PAM: -4.5; M4 antag: 7.7; M4 ag: -0.4; CHRM5 PAM: -6.3; CHRM5 agonist: -1.2

Results for O=C1NC[C@@H](CCCCN2C[C@H](Cc3ccccc3)N(Cc3ccccc3)C(=O)C2=O)N(CCc2ccccc2)C1=O ?
CHRM5 antagonist: 3.0; M4 PAM: -3.4; M4 antag: 4.1; M4 ag: 0.2; CHRM5 PAM: -0.2; CHRM5 agonist: -5.0

What do the screens show for `CC1CN(c2ccc(Oc3ccccc3)cc2)c2nc3c(c(=O)[nH]c(=O)n3C)n2C1` (configuration not stated)?
CHRM5 antagonist: -1.8; M4 PAM: 16.7*; M4 antag: -10.6; M4 ag: 1.1; CHRM5 PAM: 9.6; CHRM5 agonist: -0.8

How did COc1ccc(C2=Nn3c(nnc3-c3ccccc3F)SC2)cc1OC1CCOC1 (configuration not stated) do in these assays?
CHRM5 antagonist: 3.2; M4 PAM: 2.2; M4 antag: -11.4; M4 ag: 8.3; CHRM5 PAM: -16.4; CHRM5 agonist: -0.2

How did CC(C)Cn1c(C23CC4CC(CC(C4)C2)C3)n[nH]c1=S do in these assays?
CHRM5 antagonist: 18.8; M4 PAM: -14.5; M4 antag: 27.0*; M4 ag: -2.2; CHRM5 PAM: -29.9; CHRM5 agonist: -23.4

Results for O=C(Cc1ccccc1)Nc1nnc(-c2cccc([N+](=O)[O-])c2)s1 ?
CHRM5 antagonist: -10.2; M4 PAM: 34.8*; M4 antag: -3.7; M4 ag: 1.2; CHRM5 PAM: 8.7; CHRM5 agonist: 2.0

How did Cc1cc2nc(-c3nnnn3-c3c(C)cccc3C)c(=O)[nH]c2cc1C do in these assays?
CHRM5 antagonist: 3.2; M4 PAM: 9.1; M4 antag: -19.5; M4 ag: 0.6; CHRM5 PAM: -8.5; CHRM5 agonist: -0.4

Results for C=CCNc1sc(C(=O)c2ccccc2)c(N)c1-c1nc2ccccc2s1 ?
CHRM5 antagonist: -5.6; M4 PAM: 28.8*; M4 antag: -3.3; M4 ag: -2.7; CHRM5 PAM: 19.7*; CHRM5 agonist: -6.0

Results for O=C(CN1CCCCCC1)N1c2ccccc2C=Cc2ccccc21 ?
CHRM5 antagonist: 79.6*; M4 PAM: -31.7; M4 antag: 95.2*; M4 ag: -0.1; CHRM5 PAM: -15.8; CHRM5 agonist: -6.4

What do the screens show for `CCCCCCN1C[C@@H](n2cc(COC(=O)c3ccccc3)nn2)[C@H](O)C[C@@H]1c1ccc(Cl)cc1`?
CHRM5 antagonist: 8.4; M4 PAM: -5.2; M4 antag: 8.4; M4 ag: 0.0; CHRM5 PAM: -2.5; CHRM5 agonist: 0.7

What do the screens show for `COc1ccc(C(=O)NNC(=S)NC(=O)c2ccco2)cc1`?
CHRM5 antagonist: -3.8; M4 PAM: 0.8; M4 antag: -4.7; M4 ag: 4.6; CHRM5 PAM: 1.9; CHRM5 agonist: 8.9

Screening data from PubChem.
